Calls of active or inactive are those of the source. No cut-off for these calls is given here.
How the values were obtained:
[1] = target: Dipeptidyl peptidase 4 (Rattus norvegicus) (UniProt P14740); test: Ex vivo inhibition of DPP4 in Sprague-Dawley rat plasma at 1 mg/kg, po after 6 hrs; assay type: organism-based; parameters: dose 1 mg/kg
Procedure, shortened: (§1)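 Male SD rats, 6–7 weeks old, fasted at least 8 h, given a single oral dose of 1 mg/kg in 0.5% methyl cellulose. Jugular vein blood taken before dosing and serially to 10 h (12 h in the species comparison). Plasma mixed with substrate (50 µL of 60 µM Gly-Pro-AMC). Initial fluorescence rate over 15 min at 37 °C; % inhibition is relative to basal activity.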

[2] = target: Dipeptidyl peptidase 4 (Rattus norvegicus) (UniProt P14740); test: Ex vivo inhibition of DPP4 in Sprague-Dawley rats plasma at 1 mg/kg, po after 12 hrs; assay type: organism-based; parameters: dose 1 mg/kg; procedure, shortened: as §1
Canis familiaris = test: Ex vivo inhibition of DPP4 in Beagle dog at 1 mg/kg, po after 12 hrs; assay type: functional; details: Canis lupus familiaris
Procedure, shortened: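 Male beagle dogs (11–15 kg) and male cynomolgus monkeys (3.5–6 kg), fasted 8 h, given a single oral dose of 1 mg/kg in 0.5% methyl cellulose. Femoral vein blood taken before dosing and at 12 h. Plasma DPP-IV activity measured as the initial rate of Gly-Pro-AMC cleavage (fluorescence, ex 355/em 460 nm, 37 °C); % inhibition is relative to basal activity.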

Cynomolgus monkey = test: animal or person; details: Macaca fascicularis, po, 12 h, read-out: Inhibition
[3] = target: Dipeptidyl peptidase 4 (Rattus norvegicus) (UniProt P14740); test: Ex vivo inhibition of DPP4 in Sprague-Dawley rats plasma at 1 mg/kg, po after 10 hrs; assay type: organism-based; parameters: dose 1 mg/kg; procedure, shortened: as §1
Rattus norvegicus [4] = test: Suppression of glucose level in Sprague-Dawley rats at 1 mg/kg, po administered 30 mins prior to glucose by glucose tolerance test after 6 hrs; assay type: functional, organism-based; parameters: dose 1 mg/kg
Procedure, shortened: (§2)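 Male SD rats (364–473 g), fasted at least 20 h, given vehicle (0.5% methyl cellulose) or 1 mg/kg orally at −0.5 h. Oral glucose 1 g/kg given at 0, 6 and 12 h. Tail-vein blood collected into heparinized tubes from −0.08 h to 14 h. Plasma glucose measured by glucose oxidase–peroxidase dye method.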

[5] = Stability in Tris buffer at pH 7.4 after 24 hrs; assay type: physicochemical; details: read-out: Stability
Procedure, shortened: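 Remaining percentage measured after incubation in 100 mM Tris buffer, pH 7.4, at room temperature for 24 h.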

Rattus norvegicus [6] = test: Suppression of glucose level in Sprague-Dawley rats at 1 mg/kg, po administered 30 mins prior to glucose by glucose tolerance test after 12 hrs; assay type: functional, organism-based; parameters: dose 1 mg/kg; procedure, shortened: as §2
Rattus norvegicus [7] = test: Suppression of glucose level in Sprague-Dawley rats at 1 mg/kg, po administered 30 mins prior to glucose by glucose tolerance test; assay type: functional, organism-based; parameters: dose 1 mg/kg; procedure, shortened: as §2

Sequence of Dipeptidyl peptidase 4 (Rattus norvegicus) (P14740 whole entry, looked up): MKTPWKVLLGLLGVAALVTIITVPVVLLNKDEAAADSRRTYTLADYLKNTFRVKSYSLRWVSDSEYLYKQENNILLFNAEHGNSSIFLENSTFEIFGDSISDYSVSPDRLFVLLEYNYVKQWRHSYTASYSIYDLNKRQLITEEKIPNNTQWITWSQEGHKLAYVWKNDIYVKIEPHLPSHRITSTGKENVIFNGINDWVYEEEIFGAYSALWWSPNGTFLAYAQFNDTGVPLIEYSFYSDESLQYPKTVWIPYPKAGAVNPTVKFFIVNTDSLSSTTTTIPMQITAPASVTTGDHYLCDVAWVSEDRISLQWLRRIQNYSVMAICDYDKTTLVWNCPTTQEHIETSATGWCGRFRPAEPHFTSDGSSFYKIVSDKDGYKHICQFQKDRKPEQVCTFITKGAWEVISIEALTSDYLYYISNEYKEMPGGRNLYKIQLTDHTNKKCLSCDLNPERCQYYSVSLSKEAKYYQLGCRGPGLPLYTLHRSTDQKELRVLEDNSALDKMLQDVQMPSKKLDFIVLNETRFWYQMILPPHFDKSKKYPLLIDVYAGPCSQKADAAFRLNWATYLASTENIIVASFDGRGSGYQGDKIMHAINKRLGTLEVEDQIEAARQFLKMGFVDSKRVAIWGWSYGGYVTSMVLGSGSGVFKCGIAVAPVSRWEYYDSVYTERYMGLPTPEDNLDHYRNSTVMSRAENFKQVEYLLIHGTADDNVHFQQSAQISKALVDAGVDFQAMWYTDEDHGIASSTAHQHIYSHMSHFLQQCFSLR

N#C[C@@H]1CCCN1C(=O)[C@@H]1C[C@H](CCO)CN1
inhibition [1]: 64%

C[C@@H]1N[C@H](C(=O)N2CCC[C@H]2C#N)C[C@@H]1C(=O)N1CCCC1
inhibition [2]: 82% | inhibition in vivo at 1 mg/kg (Canis familiaris): 95% | inhibition in vivo at 1 mg/kg (Cynomolgus monkey): 95% | inhibition [3]: 88% | inhibition [1]: 94%

C[C@@H]1N[C@H](C(=O)N2CCC[C@H]2C#N)C[C@@H]1C(=O)N1CCOCC1
inhibition in vivo at 1 mg/kg (Canis familiaris): 98% | inhibition in vivo at 1 mg/kg (Cynomolgus monkey): 90% | inhibition [3]: 85% | inhibition [1]: 94%

C=CC[C@@H]1CN[C@H](C(=O)N2CCC[C@H]2C#N)C1
inhibition [1]: 38%

N#C[C@@H]1CCCN1C(=O)[C@@H]1C[C@H](C(=O)N2CCCCC2)CN1
inhibition [3]: 50% | inhibition [1]: 84%

N#C[C@@H]1CCCN1C(=O)[C@@H]1C[C@H](C(N)=O)CN1
inhibition [3]: 20% | inhibition [1]: 47%

N#C[C@@H]1CCCN1C(=O)[C@@H]1C[C@H](CC(=O)O)CN1
inhibition [1]: 58%

C[C@@H]1N[C@H](C(=O)N2CCC[C@H]2C#N)C[C@@H]1C(=O)N1CCC1
inhibition [3]: 88% | inhibition [1]: 94%

CCNC(=O)[C@@H]1CN[C@H](C(=O)N2CCC[C@H]2C#N)C1
inhibition [3]: 19% | inhibition [1]: 60%

C[C@@H]1N[C@H](C(=O)N2CCC[C@H]2C#N)C[C@@H]1C(=O)N1Cc2ccccc2C1
inhibition [2]: 71% | inhibition in vivo at 1 mg/kg (Canis familiaris): 16% | inhibition [3]: 77% | inhibition [1]: 86%

N#C[C@@H]1CCCN1C(=O)[C@@H]1C[C@H](CO)CN1
inhibition [1]: 64%

N#C[C@@H]1CCCN1C(=O)[C@@H]1C[C@H](C(=O)N2CCC2)CN1
inhibition [3]: 46% | inhibition [1]: 77%

CCC[C@@H]1CN[C@H](C(=O)N2CCC[C@H]2C#N)C1
inhibition [1]: 50%

C[C@@H]1N[C@H](C(=O)N2CCC[C@H]2C#N)C[C@@H]1C(=O)N1CCCCC1
inhibition [3]: 81% | inhibition [1]: 91%

CN(C)C(=O)CC[C@@H]1CN[C@H](C(=O)N2CCC[C@H]2C#N)C1
inhibition [1]: 58%

CCN(CC)C(=O)[C@@H]1CN[C@H](C(=O)N2CCC[C@H]2C#N)C1
inhibition [1]: 43%

C[C@@H]1N[C@H](C(=O)N2CCC[C@H]2C#N)C[C@@H]1C(=O)N(C)C
inhibition [2]: 81% | Activity (Rattus norvegicus [4]): Active | inhibition in vivo at 1 mg/kg (Canis familiaris): 98% | remaining at 24 h [5]: 92% | Activity (Rattus norvegicus [6]): Active | inhibition in vivo at 1 mg/kg (Cynomolgus monkey): 93% | Activity (Rattus norvegicus [7]): Active | inhibition [3]: 84% | inhibition [1]: 95%

N#C[C@@H]1CCCN1C(=O)[C@@H]1C[C@H](C(=O)N2CCCCCCC2)CN1
inhibition [1]: 63%

C[C@@H]1N[C@H](C(=O)N2CCC[C@H]2C#N)C[C@@H]1C(=O)N1CCSCC1
inhibition [3]: 85% | inhibition [1]: 92%

N#C[C@@H]1CCCN1C(=O)[C@@H]1C[C@H](C(=O)N2CCOCC2)CN1
inhibition [3]: 44% | inhibition [1]: 73%

CCCNC(=O)[C@@H]1CN[C@H](C(=O)N2CCC[C@H]2C#N)C1
inhibition [3]: 21% | inhibition [1]: 59%

CCN(C)C(=O)[C@H]1C[C@@H](C(=O)N2CCC[C@H]2C#N)N[C@H]1C
inhibition [2]: 74% | inhibition in vivo at 1 mg/kg (Canis familiaris): 89% | inhibition in vivo at 1 mg/kg (Cynomolgus monkey): 95% | inhibition [3]: 79% | inhibition [1]: 92%

N#C[C@@H]1CCCN1C(=O)[C@@H]1CCCN1
inhibition [1]: 20%

CNC(=O)[C@@H]1CN[C@H](C(=O)N2CCC[C@H]2C#N)C1
inhibition [3]: 28% | inhibition [1]: 75%

CN(C)C(=O)C[C@@H]1CN[C@H](C(=O)N2CCC[C@H]2C#N)C1
inhibition [1]: 66%

N#C[C@@H]1CCCN1C(=O)[C@@H]1C[C@H](C(=O)N2CCCCCC2)CN1
inhibition [1]: 68%

N#C[C@@H]1CCCN1C(=O)[C@@H]1C[C@H](C(=O)N2CCCC2)CN1
inhibition [3]: 40% | inhibition [1]: 85%

CCN(C)C(=O)[C@@H]1CN[C@H](C(=O)N2CCC[C@H]2C#N)C1
inhibition [3]: 34% | inhibition [1]: 71%

CN(C)C(=O)[C@@H]1CN[C@H](C(=O)N2CCC[C@H]2C#N)C1
inhibition [2]: 24% | inhibition in vivo at 1 mg/kg (Canis familiaris): 45% | remaining at 24 h [5]: 52% | inhibition in vivo at 1 mg/kg (Cynomolgus monkey): 44% | inhibition [3]: 52% | inhibition [1]: 76%

N#C[C@@H]1CCCN1C(=O)[C@@H]1C[C@H](C(=O)N2CCSCC2)CN1
inhibition [3]: 19% | inhibition [1]: 72%

— ChEMBL document CHEMBL1147187, “Design and synthesis of new potent dipeptidyl peptidase IV inhibitors with enhanced ex vivo duration” (Bioorg Med Chem, 2007)
